49 variants from the RNAGym collection of RNA variant scans (doi:10.1002/anie.201605470) can be followed below.

The chains are these.
B1: Osa-1-4 twister ribozyme (parent)
chain: CCGCCUAACACUGCCAAUGCCGGUCCCAAGCCCGGAUAAAAGUGGAGGGGGCGG

Variants of B1 are the subject of this series. Kind of series: self-cleavage, relative activity (ratio to wild type); higher = more cleavage; co-transcriptional. The essentials: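 The 48 positions downstream of the cleavage site in a 54-nucleotide Oryza sativa twister ribozyme template were synthesised at 97 % wild-type base and 1 % of each other base. The template was transcribed in vitro at 37 °C for 2 h, with self-cleavage allowed during transcription. Reads with or without upstream sequence after deep sequencing marked cleavage status, and relative activity is fraction cleaved normalised to wild type.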
Regarding CCGCCUAACACUGCCAAUGCGGGUCCCAAGCCCGGAUAAAAGUGGAGGAGGCGG [C21G G49A], the self-cleavage was 0.05.

Turning to CCGCCUAACACUGCCAAUGCGGGUCCCAAGCCCGGAUAAAAGUGGAGGCGGCGG [C21G G49C], the self-cleavage stood at 0.03.

For the variant CCGCCUAACACUGCCAAUGCGGGUCCCAAGCCCGGAUAAAAGUGGAGGGGGCAG [C21G G53A], the self-cleavage was found to be 0.08.

Turning to CCGCCUAACACUGCCAAUGCGGGUCCCAAGCCCGGAUAAAAGUGGAGGGGGCUG [C21G G53U], the self-cleavage was determined as 0.04.

For the variant CCGCCUAACACUGCCAAUGCGGGUCCCAAGCCCGGAUAAAAGUGGAGGGGGCCG [C21G G53C], the self-cleavage came out at 0.02.

With CCGCCUAACACUGCCAAUGCGGGUCCCAAGCCCGGAUAAAAGUGGAAGGGGCGG [C21G G47A], the self-cleavage was determined as 0.03.

Regarding CCGCCUAACACUGCCAAUGCGGGUCCCAAGCCCGGAUAAAAGUGGAUGGGGCGG [C21G G47U], the self-cleavage came to 0.03.

With CCGCCUAACACUGCCAAUGCGGGUCCCAAGCCCGGAUAAAAGUGGACGGGGCGG [C21G G47C], the self-cleavage was 0.04.

Consider CCGCCUAACACUGCCAAUGCGGGUCCCAAGCCCGGAUAAAAGUGCAGGGGGCGG [C21G G45C], for which the self-cleavage is 0.02.

For CCGCCUAACACUGCCAAUGCGGGUCCCAAGCCCGGAUAAAAGUGAAGGGGGCGG [C21G G45A], the self-cleavage stood at 0.04.

For the variant CCGCCUAACACUGCCAAUGCGGGUCCCAAGCCCGGAUAAAAGUGUAGGGGGCGG [C21G G45U], the self-cleavage stood at 0.02.

Turning to CCGCCUAACACUGCCAAUGCGGGUCCAAAGCCCGGAUAAAAGUGGAGGGGGCGG [C21G C27A], the self-cleavage was determined as 0.04.

Take CCGCCUAACACUGCCAAUGCGGGUCCGAAGCCCGGAUAAAAGUGGAGGGGGCGG [C21G C27G]: the self-cleavage came out at 0.03.

On to CCGCCUAACACUGCCAAUGCGGGUCCUAAGCCCGGAUAAAAGUGGAGGGGGCGG [C21G C27U], for which the self-cleavage was 0.02.

Take CCGCCUAACACUGCCAAUGCAGGUCCCAAGCCCGGAUAAAAGCGGAGGGGGCGG [C21A U43C]: the self-cleavage was found to be 0.11.

As to CCGCCUAACACUGCCAAUGCAGGUCCCAAGCCCGGAUAAAAGGGGAGGGGGCGG [C21A U43G], the self-cleavage was found to be 0.1.

As for CCGCCUAACACUGCCAAUGCAGGUCCCAAGCCCGGAUAAAAGAGGAGGGGGCGG [C21A U43A], the self-cleavage worked out at 0.09.

As for CCGCCUAACACUGCCAAUGCGGGUCCCAAGCCCGGAUAAAAGUGGAGUGGGCGG [C21G G48U], the self-cleavage worked out at 0.02.

On to CCGCCUAACACUGCCAAUGCGGGUCCCAAGCCCGGAUAAAAGUGGAGCGGGCGG [C21G G48C], for which the self-cleavage is 0.03.

Consider CCGCCUAACACUGCCAAUGCGGGUCCCAAGCCCGGAUAAAAGUGGAGAGGGCGG [C21G G48A], for which the self-cleavage is 0.03.

Turning to CCGCCUAACACUUCCAAUGCGGGUCCCAAGCCCGGAUAAAAGUGGAGGGGGCGG [C21G G13U], the self-cleavage is 0.02.

Turning to CCGCCUAACACUCCCAAUGCGGGUCCCAAGCCCGGAUAAAAGUGGAGGGGGCGG [C21G G13C], the self-cleavage worked out at 0.01.

For the variant CCGCCUAACACUACCAAUGCGGGUCCCAAGCCCGGAUAAAAGUGGAGGGGGCGG [C21G G13A], the self-cleavage was found to be 0.02.

For CCGCCUAACACUGCCAAUGCGGGUCCCAAGCCCGCAUAAAAGUGGAGGGGGCGG [C21G G35C], the self-cleavage amounted to 0.03.

Regarding CCGCCUAACACUGCCAAUGCGGGUCCCAAGCCCGAAUAAAAGUGGAGGGGGCGG [C21G G35A], the self-cleavage was 0.08.

With CCGCCUAACACUGCCAAUGCGGGUCCCAAGCCCGUAUAAAAGUGGAGGGGGCGG [C21G G35U], the self-cleavage was determined as 0.06.

On to CCGCCUAACACUGCCAAUGCGGGUCCCAAGGCCGGAUAAAAGUGGAGGGGGCGG [C21G C31G], for which the self-cleavage is 0.06.

For the variant CCGCCUAACACUGCCAAUGCGGGUCCCAAGUCCGGAUAAAAGUGGAGGGGGCGG [C21G C31U], the self-cleavage came to 0.05.

In the case of CCGCCUAACACUGCCAAUGCGGGUCCCAAGACCGGAUAAAAGUGGAGGGGGCGG [C21G C31A], the self-cleavage is 0.02.

For the variant CCGCCUAACACUGCCAAUGCGGGUCCCAAGCCCGGAUAAAAGAGGAGGGGGCGG [C21G U43A], the self-cleavage amounted to 0.09.

Consider CCGCCUAACACUGCCAAUGCGGGUCCCAAGCCCGGAUAAAAGGGGAGGGGGCGG [C21G U43G], for which the self-cleavage is 0.08.

As for CCGCCUAACACUGCCAAUGCGGGUCCCAAGCCCGGAUAAAAGCGGAGGGGGCGG [C21G U43C], the self-cleavage amounted to 0.05.

As for CCGCCUAACACUGCCAAUGCGGGUCCCAAGCCCUGAUAAAAGUGGAGGGGGCGG [C21G G34U], the self-cleavage was found to be 0.89.

On to CCGCCUAACACUGCCAAUGCGGGUCCCAAGCCCCGAUAAAAGUGGAGGGGGCGG [C21G G34C], for which the self-cleavage was found to be 0.83.

On to CCGCCUAACACUGCCAAUGCGGGUCCCAAGCCCAGAUAAAAGUGGAGGGGGCGG [C21G G34A], for which the self-cleavage amounted to 0.3.

As for CCGCCUAACACUGCCAAUGCUGGUCCCAAGCCCGGAUAAAAGUGGAGGGGGCGG [C21U], the self-cleavage was 1.03.

In the case of CCGCCUAACACUGCCAAUGCGGGUCCCAAGCCCGGAUAAAAGUGGAGGGGGCGG [C21G], the self-cleavage is 0.08.

As for CCGCCUAACACUGCCAAGGCGGGUCCCAAGCCCGGAUAAAAGUGGAGGGGGCGG [C21G U18G], the self-cleavage came to 0.11.

As for CCGCCUAACACUGCCAACGCGGGUCCCAAGCCCGGAUAAAAGUGGAGGGGGCGG [C21G U18C], the self-cleavage was 0.08.

As for CCGCCUAACACUGCCAAAGCGGGUCCCAAGCCCGGAUAAAAGUGGAGGGGGCGG [C21G U18A], the self-cleavage was 0.1.

Regarding CCGCCUAACACUGCCAAUGCGGGUCCCAAGCCCGGAGAAAAGUGGAGGGGGCGG [C21G U37G], the self-cleavage turned out to be 0.14.

CCGCCUAACACUGCCAAUGCGGGUCCCAAGCCCGGAAAAAAGUGGAGGGGGCGG [C21G U37A]: the self-cleavage is 0.13.

For the variant CCGCCUAACACUGCCAAUGCGGGUCCCAAGCCCGGACAAAAGUGGAGGGGGCGG [C21G U37C], the self-cleavage was found to be 0.08.

Regarding CCGCCUAACACUGCCAAUGCGGGUCCCAAGCCCGGAUAAAAGUGGAGGGGGUGG [C21G C52U], the self-cleavage was found to be 0.1.

Turning to CCGCCUAACACUGCCAAUGCGGGUCCCAAGCCCGGAUAAAAGUGGAGGGGGAGG [C21G C52A], the self-cleavage is 0.1.

Regarding CCGCCUAACACUGCCAAUGCGGGUCCCAAGCCCGGAUAAAAGUGGAGGGGGGGG [C21G C52G], the self-cleavage turned out to be 0.18.

Take CCGCCUAACACUGCCAAUGCGGGUCGCAAGCCCGGAUAAAAGUGGAGGGGGCGG [C21G C26G]: the self-cleavage turned out to be 0.05.

CCGCCUAACACUGCCAAUGCGGGUCUCAAGCCCGGAUAAAAGUGGAGGGGGCGG [C21G C26U]: the self-cleavage came out at 0.06.

For the variant CCGCCUAACACUGCCAAUGCGGGUCACAAGCCCGGAUAAAAGUGGAGGGGGCGG [C21G C26A], the self-cleavage turned out to be 0.02.
